How the values were obtained:
Mus musculus [1] = assay: Percentage increase in life span of L1210 leukemia implanted mice at a dose of 100 mg/kg; format: functional
Summary of the method: (§1)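 Female CD2F1 mice, 10–12 weeks old, inoculated ip on day 0 with 10⁵ L1210 leukemia cells. Test agent dissolved in sterile saline immediately before use and given as a single ip dose on day 1 at 0.01 mL/g body weight. Groups of 6–8 treated and 18–24 control mice, following NCI screening protocol. Read-out is % increase in life span, with survivors noted at day 60.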

Mus musculus [2] = assay: Percentage increase in life span of L1210 leukemia implanted mice at a dose of 15-60 mg/kg; format: functional; summary of the method: as §1
Mus musculus [3] = assay: Percentage increase in life span of L1210 leukemia implanted mice at a dose of 200 mg/kg; format: functional; summary of the method: as §1
Mus musculus [4] = assay: Percentage increase in life span of L1210 leukemia implanted mice at a dose of 300 mg/kg; format: functional; summary of the method: as §1
[5] = Lethal dose to kill 50% of the mice after single ip injection to healthy female CD2F1 mice; format: toxicity, organism-based; conditions: CD2F1, mouse, in vivo
Summary of the method: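 Healthy female CD2F1 mice received a single ip injection at 5–6 dose levels spanning 0–100% mortality, with 10 or 15 animals per group. Deaths were followed for 21 days. LD50 and 95% confidence limits were calculated by probit analysis.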

Mus musculus [6] = assay: Percentage increase in life span of L1210 leukemia implanted mice at a dose of 400 mg/kg; format: functional; summary of the method: as §1
Mus musculus [7] = assay: Percentage increase in life span of L1210 leukemia implanted mice at a dose of 60 mg/kg; format: functional; summary of the method: as §1
Mus musculus [8] = assay: Percentage increase in life span of L1210 leukemia implanted mice at a dose of 150 mg/kg; format: functional; summary of the method: as §1
Mus musculus [9] = species on record: Mus musculus; assay: Effective dose that causes 50% increase in life span of mice; format: functional
Summary of the method: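 In L1210-bearing mice, ip dosing was run on day 1 across 4–6 dose levels giving 15–100% ILS, with six mice per dose. ED50 (dose giving 50% ILS) was obtained per experiment by linear regression of dose against %ILS. Values are reported as mean ± SD over the number of experiments.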

Mus musculus [10] = assay: Percentage increase in life span of L1210 leukemia implanted mice at a dose of 30-180 mg/kg; value range is 0-12; format: functional; summary of the method: as §1
Mus musculus [11] = assay: Percentage increase in life span of L1210 leukemia implanted mice at a dose of 120 mg/kg; format: functional; summary of the method: as §1
Mus musculus [12] = assay: Percentage increase in life span of L1210 leukemia implanted mice at a dose of 30-180 mg/kg; format: functional; summary of the method: as §1
Mus musculus [13] = assay: Percentage increase in life span of L1210 leukemia implanted mice at a dose of 80 mg/kg; format: functional; summary of the method: as §1
Mus musculus [14] = assay: Percentage increase in life span of L1210 leukemia implanted mice at a dose of […] 50 mg/kg; format: functional; summary of the method: as §1
Mus musculus [15] = assay: Percentage increase in life span of L1210 leukemia implanted mice at a dose of 500 mg/kg; format: functional; summary of the method: as §1
Mus musculus [16] = assay: Percentage increase in life span of L1210 leukemia implanted mice at a dose of 180 mg/kg; format: functional; summary of the method: as §1
Mus musculus [17] = assay: Percentage increase in life span of L1210 leukemia implanted mice at a dose of 600 mg/kg; format: functional; summary of the method: as §1

| Compound | ILS at 100 mg/kg (Mus musculus [1]) | ILS at 200 mg/kg (Mus musculus [3]) | ILS at 300 mg/kg (Mus musculus [4]) | LD50 [5] | ILS at 400 mg/kg (Mus musculus [6]) | ILS at 150 mg/kg (Mus musculus [8]) | ED50 (Mus musculus [9]) | ILS at 120 mg/kg (Mus musculus [11]) | further results |
| --- | --- | --- | --- | --- | --- | --- | --- | --- | --- |
| O=P1(NCCF)OCCCN1CCCl (stereo not given) | -40% | -40% |  |  |  |  |  |  | ILS (Mus musculus [2]): 10% |
| O=[P@@]1(NCCBr)OCCCN1CCCl | > 550% | > 550% | > 350% | 368 mg/kg | 62% | > 550% | 27.7 mg/kg |  | ILS at 60 mg/kg (Mus musculus [7]): 140% |
| O=P(OCCNP1(=O)OCCCN1CCCl)(OCc1ccccc1)OCc1ccccc1 (stereo not given) |  |  |  |  |  |  |  |  | ILS (Mus musculus [10]): 0% |
| O=P1(N(CCCl)CCCl)NCCCO1 (stereo not given) [CYCLOPHOSPHAMIDE ANHYDROUS] |  | > 550% | > 550% | 445 mg/kg | > 425% | 89% | 90.6 mg/kg | 86% |  |
| Cc1ccc(S(=O)(=O)OCCNP2(=O)OCCCN2CCCl)cc1 (stereo not given) |  |  |  |  |  |  |  |  | ILS (Mus musculus [12]): 13% |
| O=P1(NCCBr)OCCCN1CCCl (stereo not given) | > 430% | > 550% | > 550% | 470 mg/kg | 500% | > 550% | 36.2 mg/kg |  | ILS at 80 mg/kg (Mus musculus [13]): 110%; ILS at 60 mg/kg (Mus musculus [7]): 88%; ILS at 50 mg/kg (Mus musculus [14]): 74% |
| O=[P@]1(NCCBr)OCCCN1CCCl |  | > 550% | > 550% | 541 mg/kg | > 550% | > 500% | 66.2 mg/kg | 114% | ILS at 500 mg/kg (Mus musculus [15]): 206% |
| CC(=O)OCCNP1(=O)OCCCN1CCCl (stereo not given) |  |  |  |  |  |  |  |  | ILS (Mus musculus [12]): 13% |
| O=P1(NCCCl)OCCCN1CCCl (stereo not given) [IFOSFAMIDE] |  | > 350% | > 400% | 679 mg/kg | > 500% | 123% | 88.6 mg/kg | 74% | ILS at 180 mg/kg (Mus musculus [16]): > 250%; ILS at 500 mg/kg (Mus musculus [15]): > 500%; ILS at 600 mg/kg (Mus musculus [17]): > 480% |
| CCOP(=O)(OCC)OCCNP1(=O)OCCCN1CCCl (stereo not given) |  |  |  |  |  |  |  |  | ILS (Mus musculus [10]): 0% |
